From article PMC2753677 (Biochemistry, 2009)
Entries after “also recorded” stand apart in the source; their conditions may differ.

Legend:
[1] = system: CypB-induced chemotaxis of mouse CD4+ T cells; experiment: Boyden chamber chemotaxis assay, CypB-induced; assay type: cell-based; details: 2 μM compound, 200 ng/ml CypB, activated mouse CD4+ T cells, 50 min
In short: (§1)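 Mouse spleen cells (3×10^6/well) stimulated overnight with ConA 10 μg/ml in Click's medium + 5% FCS, 37°C, 5% CO2; CD4+ T cells isolated by MACS negative depletion. 104 cells placed in upper wells of 48-well Boyden chamber (5-μm polycarbonate membrane). Lower wells: RPMI-1640 + 1% BSA with recombinant human CypA or recombinant CypB. Test compound added to top and bottom wells. 50 min, 37°C. Membrane Wright-Giemsa stained; chemotactic index = migrated cells/mean medium-alone.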

[2] = system: CypA-induced chemotaxis of mouse CD4+ T cells; experiment: Boyden chamber chemotaxis assay, CypA-induced; assay type: cell-based; details: 2 μM compound, 100 ng/ml CypA, activated mouse CD4+ T cells, 50 min
In short: as §1

[3] = ITC control titration of CsA with compound 1; assay type: binding; details: syringe 1, cell CsA; n.s. = no signal of heat formation
CypA [4] = biological target: T1, CypA (Homo sapiens, UniProt P62937); experiment: isothermal titration calorimetry; assay type: binding
FKBP12 = FKBP12 (Homo sapiens, UniProt P62942); experiment: PPIase inhibition, FKBP12; assay type: biochemical
Par14 = Par14 (Homo sapiens, UniProt Q9Y237); experiment: PPIase inhibition, Par14; assay type: biochemical
Human CypB = Human CypB (Homo sapiens, UniProt P23284); experiment: protease-free PPIase assay, CypB; assay type: biochemical; details: up to a concentration of 30 μM
mouse (His)6-CypC = mouse (His)6-CypC (Mus musculus, UniProt P30412); experiment: protease-free PPIase assay, CypC; assay type: biochemical
[5] = system: RANTES-induced migration of mouse CD4+ T cells; experiment: Boyden chamber chemotaxis assay, RANTES-induced; assay type: cell-based; details: 1 ng/ml mouse RANTES, activated mouse CD4+ T cells (data not shown)
CypA [6] = biological target: T1, CypA; experiment: protease-free PPIase assay, CypA; assay type: biochemical; details: 35 mM HEPES pH 7.8, 283 K, Suc-Ala-Ala-Pro-Phe-pNA 60 μM

T1 sequence (P62937 whole entry): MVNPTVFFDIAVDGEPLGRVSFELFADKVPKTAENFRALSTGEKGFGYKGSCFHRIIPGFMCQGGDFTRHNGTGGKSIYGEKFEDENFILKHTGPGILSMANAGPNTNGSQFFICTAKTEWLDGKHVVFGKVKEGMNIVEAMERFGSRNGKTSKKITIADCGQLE
mouse (His)6-CypC, sequence (P30412 whole entry): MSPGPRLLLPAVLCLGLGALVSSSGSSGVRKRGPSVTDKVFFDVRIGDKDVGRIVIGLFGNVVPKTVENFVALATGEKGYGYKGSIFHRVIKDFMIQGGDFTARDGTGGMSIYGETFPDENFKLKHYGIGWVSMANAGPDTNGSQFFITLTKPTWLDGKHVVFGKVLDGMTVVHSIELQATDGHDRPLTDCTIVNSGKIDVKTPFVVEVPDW
FKBP12, sequence (P62942 whole entry, species assumed): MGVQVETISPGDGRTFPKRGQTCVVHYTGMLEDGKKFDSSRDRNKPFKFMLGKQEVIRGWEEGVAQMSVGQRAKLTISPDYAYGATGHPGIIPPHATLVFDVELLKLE
Par14, sequence (Q9Y237 whole entry): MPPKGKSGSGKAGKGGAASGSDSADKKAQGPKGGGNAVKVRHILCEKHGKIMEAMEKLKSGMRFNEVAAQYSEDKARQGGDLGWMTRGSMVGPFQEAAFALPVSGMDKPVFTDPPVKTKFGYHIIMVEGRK
Human CypB, sequence (P23284 34-216): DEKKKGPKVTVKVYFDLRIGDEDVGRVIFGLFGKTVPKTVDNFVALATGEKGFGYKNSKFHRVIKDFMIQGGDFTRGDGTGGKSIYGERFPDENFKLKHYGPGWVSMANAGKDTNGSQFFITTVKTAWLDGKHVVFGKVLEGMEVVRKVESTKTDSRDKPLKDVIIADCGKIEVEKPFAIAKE

| Compound | effect on CypB-induced chemotaxis [1] | inhibition of CypA-induced chemotaxis [2] | KA [3] | association constant KA (CypA [4]; competition ITC approach, calculated by eq. 2, 293 K) [M⁻¹] | binding enthalpy ΔH (CypA [4]; competition ITC approach, calculated by eq. 3, 293 K) [kcal/mol] | Kd (CypA [4]; read-out: dissociation constant KD, ITC probe of CsA/compound 1 competition) [µM] | Ki (FKBP12) [µM] | influence on Par14 (Par14) | response of PPIase activity of CypB (Human CypB) | Ki (mouse (His)6-CypC; CypC, 35 mM HEPES pH 7.8, 283 K, Suc-Ala-Ala-Pro-Phe-pNA 60 μM) [µM] | response of PPIase activity of CypC (mouse (His)6-CypC; up to a concentration of 30 μM) | effect on RANTES-induced cell migration [5] | Ki (CypA [6]) [µM] |
| --- | --- | --- | --- | --- | --- | --- | --- | --- | --- | --- | --- | --- | --- |
| O=C(c1cc(-c2cc(F)cc([N+](=O)[O-])c2O)cc([N+](=O)[O-])c1O)C1CCc2ccccc21 (stereo not shown) [Compound 1] | barely impacted; also recorded: not influenced | almost completely; also recorded: specifically inhibited | n.s. | 44000 | -2.8 | 22.6 | 38 ± 8 | does not influence | did not respond | > 100 | did not respond | not impacted |  |
| [O-(CF-NH(CH2)2NHC(O)CH2-)D-Ser]^8CsA |  |  |  |  |  |  |  |  |  |  |  |  | 0.0024 ± 0.0003 |
